From ChEMBL document CHEMBL1142623, “Phytotoxic compounds from the new coprophilous fungus guanomyces polythrix” (J Nat Prod, 2000)
pIC50: −log10 of the molar value. Calls of active or inactive are those of the source. The rule behind the calls is not given here.

Columns and labels:
[1] = target: Calmodulin (Spinacia oleracea) (UniProt P04353); experiment: Binding affinity to spinach calmodulin at 0.033 ug/mL after 1.5 hrs by electrophoretic mobility assay in presence of calcium chloride
Summary of the method: (§1)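 Commercial spinach or bovine brain calmodulin, 2-µg samples, pretreated with compound for 1.5 h at 30 °C in presence of 1 mM CaCl2 or EGTA, then run on 15% polyacrylamide SDS-PAGE gels. Binding judged by shift in electrophoretic mobility relative to untreated calmodulin under the same condition (Ca2+ vs EGTA).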

[2] = target: Calmodulin (Spinacia oleracea) (UniProt P04353); experiment: Binding affinity to spinach calmodulin at 0.033 ug/mL after 1.5 hrs by electrophoretic mobility assay presence of EGTA; summary of the method: as §1
Calmodulin (Bos taurus) [3] = target: Calmodulin (Bos taurus) (UniProt P62157); experiment: Binding affinity to bovine brain calmodulin at 0.033 ug/mL after 1.5 hrs by electrophoretic mobility assay in presence of EGTA; summary of the method: as §1
Echinochloa crus-galli = experiment: Phytotoxicity against Echinochloa crusgalli assessed as inhibition of radicle elongation; assay type: functional, organism-based
Summary of the method: (§2)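 Seedling radicle growth assay at 28 °C. Pure compounds tested at 1, 10 and 100 µg mL-1, with 2,4-D as positive control. Results analysed by ANOVA (p < 0.05). IC50 calculated by Probit analysis from percent radicle growth inhibition.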

[4] = system: Amaranthus hypochondriacus; experiment: Phytotoxicity against Amaranthus hypochondriacus assessed as inhibition of radicle elongation; assay type: functional, organism-based; summary of the method: as §2
Calmodulin (Bos taurus) [5] = target: Calmodulin (Bos taurus) (UniProt P62157); experiment: Binding affinity to bovine brain calmodulin at 0.033 ug/mL after 1.5 hrs by electrophoretic mobility assay in presence of calcium chloride
Summary of the method: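 Bovine brain calmodulin (2 µg samples) pretreated with isolates at 0.033 µg/mL plus 1 mM CaCl2 for 1.5 h at 30 °C. Mobility then compared against untreated calmodulin on 15% polyacrylamide SDS-PAGE. A parallel condition used EGTA in place of Ca2+.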

SMILES: COc1cc(OC)c2c(O)c3c(c(OC)c2c1)O[C@@H](C)[C@H](C)C3=O
- Activity [1]: Active
- Activity [2]: Active
- Activity (Calmodulin (Bos taurus) [3]): Active
- pIC50 (Echinochloa crus-galli): 4.21
- pIC50 [4]: 4.19

SMILES: COC(=O)c1ccc(O)cc1 [METHYLPARABEN]
- Activity [1]: Active
- Activity [2]: Active
- Activity (Calmodulin (Bos taurus) [3]): inactive
- Activity (Calmodulin (Bos taurus) [5]): Active
- pIC50 (Echinochloa crus-galli): 3.20
- pIC50 [4]: 4.64

SMILES: CC1=C2C(=CO[C@H](C)[C@H]2C)C(O)=C(C(=O)O)C1=O [CITRININ]
- Activity [1]: Active
- Activity [2]: Active
- Activity (Calmodulin (Bos taurus) [3]): inactive
- Activity (Calmodulin (Bos taurus) [5]): Active
- pIC50 (Echinochloa crus-galli): 4.20
- pIC50 [4]: 4.26

SMILES: COc1cc(OC)c2c(O)c3c(cc2c1)O[C@@H](C)[C@H](C)C3=O
- Activity [1]: Active
- Activity [2]: Active
- Activity (Calmodulin (Bos taurus) [3]): inactive
- Activity (Calmodulin (Bos taurus) [5]): Active
- pIC50 (Echinochloa crus-galli): 3.92
- pIC50 [4]: 4.00

SMILES: COc1cc(OC)c2c(O)c3c(c(OC)c2c1)O[C@@H](C)CC3=O
- Activity [1]: Active
- Activity [2]: Active
- Activity (Calmodulin (Bos taurus) [3]): inactive
- Activity (Calmodulin (Bos taurus) [5]): Active
- pIC50 (Echinochloa crus-galli): 4.40
- pIC50 [4]: 4.89

SMILES: COc1cc(OC)c2c(O)c3c(=O)c(C)c(C)oc3cc2c1
- Activity [1]: Active
- Activity [2]: Active
- Activity (Calmodulin (Bos taurus) [3]): inactive
- Activity (Calmodulin (Bos taurus) [5]): Active
- pIC50 (Echinochloa crus-galli): 3.77
- pIC50 [4]: 4.10

SMILES: Cc1cc(O)c2c(c1)C(=O)c1cc(O)cc(O)c1C2=O [EMODIN]
- Activity [1]: Active
- Activity [2]: Active
- Activity (Calmodulin (Bos taurus) [3]): inactive
- Activity (Calmodulin (Bos taurus) [5]): Active
- pIC50 (Echinochloa crus-galli): 4.70
- pIC50 [4]: 3.89

SMILES: COc1cc(OC)c2c(O)c3c(=O)cc(C)oc3cc2c1 [RUBROFUSARIN B]
- Activity [1]: Active
- Activity [2]: Active
- Activity (Calmodulin (Bos taurus) [3]): inactive
- Activity (Calmodulin (Bos taurus) [5]): Active
- pIC50 (Echinochloa crus-galli): 4.06
- pIC50 [4]: 4.89

SMILES: COc1cc(OC)c2c(O)c3c(cc2c1)O[C@@H](C)CC3=O
- Activity [1]: Active
- Activity [2]: Active
- Activity (Calmodulin (Bos taurus) [3]): inactive
- Activity (Calmodulin (Bos taurus) [5]): Active
- pIC50 (Echinochloa crus-galli): 4.06
- pIC50 [4]: 4.64

SMILES: O=C(O)COc1ccc(Cl)cc1Cl [2,4-DICHLOROPHENOXYACETIC ACID]
- pIC50 (Echinochloa crus-galli): 3.06
- pIC50 [4]: 3.74
